Screens as filed in PubChem BioAssay.
OX1R antag-1: antagonists of human orexin 1 receptor (OX1R); O43613; inhibition, % at 6.6 µM; AID 485270; OX1R-expressing cells, FRET antagonist read-out; 1.8% of 330,000 active; in the data active = inhibition mostly above about 38%, no sharp cut-off; inactive = mostly below about 40%;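 also: 0% = agonist challenge alone and 100% = reference antagonist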
Target sequence (O43613 whole entry, looked up): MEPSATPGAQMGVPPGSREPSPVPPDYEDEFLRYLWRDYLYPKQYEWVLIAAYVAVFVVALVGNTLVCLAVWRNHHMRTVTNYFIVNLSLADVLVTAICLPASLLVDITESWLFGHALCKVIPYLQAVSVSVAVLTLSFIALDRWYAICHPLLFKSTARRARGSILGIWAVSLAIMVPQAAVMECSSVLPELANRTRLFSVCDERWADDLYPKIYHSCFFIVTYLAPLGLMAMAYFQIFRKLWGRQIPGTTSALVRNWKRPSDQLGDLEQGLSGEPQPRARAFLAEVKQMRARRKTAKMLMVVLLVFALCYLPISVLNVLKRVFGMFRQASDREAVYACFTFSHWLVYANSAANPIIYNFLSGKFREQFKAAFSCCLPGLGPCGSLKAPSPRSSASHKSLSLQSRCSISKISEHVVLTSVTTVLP
TAAR1 agonist: agonists of human TAAR1. Q96RJ0. activation, % at 3 µM. CHO RD-HGA16 TAAR1, Fluo-8 calcium fluorescence; vehicle wells 0%, saturating PEA agonist 100%. 0.99% of 360,000 active;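 active = activation above the mean activation of all test compounds in the run plus 3 SD, cut at about 38% in these data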
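System: CHO-derived RD-HGA16 cells with stable Gα16 and human TAAR1 / Times: 17-24 h plating, Fluo-8 75 min 37 °C, 30 min RT / Technique: calcium-sensitive Fluo-8 signal, excitation 470-495, emission 515-575 nm / Measure: % activation relative to PEA EC100 response / Benchmarks: DMSO and PEA EC100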
TAAR1 antag: antagonists of human TAAR1; 1.5% of 360,000 active; Q96RJ0; AID 624466; inhibition, % at 3 µM; CHO RD-HGA16 TAAR1, Fluo-8 calcium fluorescence, antagonist;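 active = inhibition above a per-plate cutoff, the mean inhibition of test compounds on that plate plus 3 SD, cut at about 49% in these data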;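 also: 0% = DMSO plus EC80 beta-PEA response and 100% = DMSO alone without agonist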
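Test system: hTAAR1-expressing CHO RD-HGA16 cells, Gα16-coupled; Probe or stimulus: EC80 β-phenethylamine stimulus; Compound dosing: single nominal final test compound concentration of 3 µM; Timing: 140 s kinetic read after compound, 140 s after agonist; Signal: Fluo-8 calcium-sensitive fluorescence; Measure: % inhibition of agonist calcium response; Controls: DMSO and EC80 PEA controls.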
GPR7 antag: human neuropeptides B/W receptor 1 antagonism; inhibition, % at 4.4 µM; 1.1% of 290,000 active; P48145; GPR7-expressing cells, fluorescence antagonist assay; AID 1861; in the data active = inhibition above about 16%, passing the limit was not always enough;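 also: cells stimulated with the agonist NPW; 0% = agonist with vehicle and 100% = vehicle without agonist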
OX1R antag-2: antagonists of human orexin 1 receptor | CHO/OX1R cells, Fluo-8 calcium fluorescence, orexin A | inhibition, % at 5 µM | 0.43% of 330,000 active | AID 434989;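 active = inhibition above its plate's threshold, mean inhibition of all tested compounds on the plate plus 3 SD, cut at about 37% in these data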;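 also: 0% = orexin A challenge wells and 100% = SB-334867-A antagonist wells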
CHO parental Ca: signal in parental CHO cells, OX1R antagonist counter-screen; parental CHO-K1, ATP-induced calcium, Fluo-8 fluorescence; inhibition, % at 5.6 µM; 0.63% of 330,000 active; AID 463079;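 active = inhibition above that plate's mean sample inhibition plus 3 SD, cut at about 26% in these data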;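 also: 0% = ATP-challenged DMSO wells and 100% = DMSO wells without ATP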
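Assay system: parental CHO cells; Read-out basis: percent inhibition of ATP-evoked calcium rise, normalized to controls; Benchmarks: ATP and no-ATP DMSO wells; Compound dosing: single nominal dose of 5.6 µM per compound; Signal: Fluo-8 calcium dye fluorescence; Also added: ATP as calcium-mobilizing challenge; Repeats: singlicate.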
OX1R Ca confirm: confirmation of human orexin 1 receptor antagonists; shares compounds with OX1R antag-2; 38% of 1,100 active; CHO/OX1R cells, orexin A calcium Fluo-8 fluorescence; inhibition, % at 5 µM; in the data active = inhibition above about 29%;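 also: 0% = agonist challenge alone and 100% = reference antagonist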
CHO Ca triplic: signal in parental CHO cells, OX1R antagonist counter-screen; shares compounds with OX1R antag-2; parental CHO-K1, ATP-induced calcium, Fluo-8 fluorescence; inhibition, % at 5.6 µM; 9.3% of 1,100 active;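 active = inhibition above a per-plate limit, the mean inhibition of that plate's test compounds plus 3 SD, cut at about 25% in these data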;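 also: 0% = ATP challenge with DMSO and 100% = DMSO without ATP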
The depositor's hits bear a star; . = not tested or not shown. Only some compounds are listed: those with a hit (about 4.6% of all), similar ones and a draw of the others.

SMILES	OX1R antag-1	TAAR1 agonist	TAAR1 antag	GPR7 antag	OX1R antag-2	CHO parental Ca	OX1R Ca confirm	CHO Ca triplic
Cc1[nH]c2ccccc2c1CC(=O)Nc1ccc(Nc2ccccc2)cc1	.	6	41	.	.	.	.	.
COc1ccccc1OCCCCCc1c(C)n[nH]c1C	19	11	14	-2	43	9	9	1
COc1ccc([C@@H]2CC=C(C(=O)O)[C@H](c3ccc(F)cc3)N2S(=O)(=O)c2ccc(Cl)cc2)cc1	34	5	6	.	-24	-12	.	.
O=C(NCc1nc(-c2ccc(C(F)(F)F)cc2)no1)Nc1cc(Cl)cc(Cl)c1	8	8	25	-8	24	7	3	48*
O=C(Cn1cc(C(F)(F)F)ccc1=O)OCC(=O)c1ccc[nH]1	7	1	-3	.	-5	-6	.	.
O=C(CCNC(=O)c1ccc(Br)o1)NC1CCCC1	2	5	8	9	23	-5	7	-18
CC(C)NC(=O)N[C@H]1C=C[C@H](CC(=O)NCc2ccc(Oc3ccccc3)cc2)O[C@@H]1CO	.	1	9	.	.	.	.	.
O=C1CN(C(=O)CCCc2c[nH]c3ccccc23)c2ccccc2N1	36	8	2	0	59*	-4	30*	1
CC(OC(=O)C1=COCCO1)C(=O)NC1CCCC(C)C1C (centres undefined)	.	1	0	.	.	.	.	.
O=C(NCC(c1cccs1)N1CCOCC1)c1cc2ccccc2o1 (centres undefined)	21	6	-2	-10	0	-13	.	.
CC1(Oc2ccc(-n3ccnc3)cc2)CCN(Cc2cccn2-c2nccs2)C1 (centres undefined)	.	0	-6	.	.	.	.	.
O=C(c1ccco1)N1CCC(c2nc(-c3ccc(F)cc3)no2)CC1	4	3	6	11	10	-2	.	.
CC(C)=CCOc1c2ccoc2c(OCC=C(C)C)c2oc(=O)ccc12	13	-2	23	.	54*	-4	5	53*
COc1ccc(CCC(=O)NCc2ccccc2OC)cc1	2	0	8	-6	31	-5	8	2
COc1ccc2c(c1)CC(N1CCN(C)CC1)c1cc(OC)ccc1S2 (centres undefined)	16	17	1	.	45*	19	21	11
COc1ccc(CN([C@H](CO)CC(C)C)S(=O)(=O)N(Cc2ccccc2)[C@H](CO)CC(C)C)cc1	14	13	40	.	67*	29	4	-13
CSc1ncccc1C(=O)Nc1ccc(OC(F)(F)F)cc1	13	2	4	8	3	-1	.	.
Cn1cnc(S(=O)(=O)N2CCCCC2c2cc(C(=O)Nc3cccc4c3CCCC4)no2)c1 (centres undefined)	.	2	-4	.	.	.	.	.
O=C1OCCC1(c1ccccc1)c1ccccc1	.	3	-6	.	.	.	.	.
COC(=O)C(Cc1ccccc1)NC(=O)CCc1c[nH]c2ccccc12 (centres undefined)	10	2	19	31	39	4	37*	8
CCOC(=O)c1oc2ccc(S(=O)(=O)Nc3ccc4c(c3)n(C)c(=O)n4C)cc2c1C	25	8	4	-22	47*	17	-6	3
CCCCCCCCn1c(=O)c(C(=O)OC)c(N)c2ccccc21	26	11	16	-8	25	-4	19	35*
c1ccc2sc(C3CCN(Cc4nnnn4Cc4ccc5c(c4)OCO5)CC3)nc2c1	22	6	15	-9	-13	-10	.	.
CCOC(=O)[C@]12CCC=C1N(CCC1=CCCCC1)C(=O)[C@H](CC(=O)NCc1cccc3ccccc13)C2	.	9	-14	.	.	.	.	.
CC(C)COC(=O)N(C)C[C@H]1OCc2cnnn2CCCC(=O)N([C@H](C)CO)C[C@H]1C	.	0	-20	.	.	.	.	.
SMILES	OX1R antag-1	TAAR1 agonist	TAAR1 antag	GPR7 antag	OX1R antag-2	CHO parental Ca	OX1R Ca confirm	CHO Ca triplic
CCCn1c(N)c(N(CCOC)C(=O)c2ccc(S(=O)(=O)N3CCOCC3)cc2)c(=O)[nH]c1=O	.	-2	6	.	.	.	.	.
CC(C)=CCc1cc([C@@H]2COc3c(ccc4c3C=CC(C)(C)O4)C2)c(O)cc1O	3	1	-25	.	-7	-9	.	.
CCOC(=O)Cc1nnc(NC(=O)COc2ccc(OC)cc2)s1	4	14	-9	4	-16	-10	.	.
COc1cccc(CNC(=O)CC2C(=O)NCCN2CCCc2ccccc2)c1 (centres undefined)	20	19	-15	-1	-29	-20	.	.
Cc1ccc(C2NC(=O)c3n[nH]c(C(C)C)c32)cc1 (centres undefined)	.	1	-36	.	.	.	.	.
COc1ccc(-c2nc(NC3=NCCCCC3)sc2C)cc1	14	6	-4	-7	55*	-19	20	-3
CCOC(=O)c1c(NC(=O)COC(=O)CNC(=O)c2ccc(Cl)cc2Cl)sc(C(=O)N(C)C)c1C	10	1	-32	.	-17	-17	.	.
C[C@H](CO)N1C[C@H](C)[C@@H](CN(C)C(=O)Nc2ccc(C(C)(C)C)cc2)OCc2cn(nn2)CCCC1=O	.	1	-11	.	.	.	.	.
O=C(Nc1ncn[nH]1)c1cc([N+](=O)[O-])ccc1Cl	8	-1	5	-11	-18	-7	.	.
COC(=O)Cn1c2nc3ccccc3nc2c2cccc(C)c21	.	0	5	-19	.	.	.	.
Cc1cc(NC(=O)CN(C)CC(=O)Nc2ccc(Cl)c(C(F)(F)F)c2)no1	12	41*	-12	.	40*	-10	3	0
COc1cccc(-c2sc3ccc(OC)cc3c2-c2ccc(OCCN(C)C)cc2)c1	7	37	51*	.	59*	23	37*	4
COc1ccc(C(C)(C)C)cc1NC(=O)OC[C@@H]1CSCCS(=O)(=O)N1	.	5	-11	.	.	.	.	.
O=S1(=O)N[C@H](Cc2ccccc2)COc2cc(F)ccc21	.	-1	-23	.	.	.	.	.
COc1ccc(NS(=O)CCCc2ccccc2)cc1 (centres undefined)	.	2	-23	.	.	.	.	.
